Reference: ChEMBL document CHEMBL3232878, “QSAR on antiproliferative naphthoquinones based on a conformation-independent approach” (2014)

Key:
Assay type in all cases: functional
[1] = system: SW1573; test: Growth inhibition of human SW1573 cells after 48 hrs by SRB assay; settings: SW1573, 48 h
How it was run: (§1)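 Cells maintained in RPMI 1640 with 5% heat-inactivated fetal calf serum and 2 mM L-glutamine at 37 °C, 5% CO₂, humidified air. Exponentially growing cells trypsinized and resuspended in medium containing penicillin G (100 units/mL) and streptomycin (0.1 mg/mL). Single-cell suspensions with >97% viability by trypan blue exclusion counted, diluted and seeded into 96-well plates.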

[2] = system: WiDr; test: Growth inhibition of human WiDr cells after 48 hrs by SRB assay; how it was run: as §1
[3] = system: HeLa; test: Growth inhibition of human HeLa cells after 48 hrs by SRB assay; how it was run: as §1
[4] = Growth inhibition of human HBL100 cells after 48 hrs by SRB assay; settings: HBL-100, 48 h; how it was run: as §1

Row | SMILES | GI50 [1] [µM] | GI50 [3] [µM] | GI50 [2] [µM] | GI50 [4] [µM]
1 | CC1OC2=C(C(=O)C(=O)c3cccc(O)c32)C1(C)C (configuration not stated) | 2.4 | 1.9 | 19 | 2.2
2 | C=C(C)C1CC2=C(O1)c1c(O)cccc1C(=O)C2=O (configuration not stated) | 2.7 | 3 | 26 | 3
3 | CC1OC2=C(C(=O)C(=O)c3c(O)cccc32)C1(C)C (configuration not stated) | 0.99 | 1.9 | 5.2 | 0.54
4 | CC1(C)C2=C(OC1CI)c1c(O)cccc1C(=O)C2=O (configuration not stated) | 1.6 | 1.6 | 1.8 | 1.8
5 | CC1C2=C(OC1(C)C)c1cccc(O)c1C(=O)C2=O (configuration not stated) | 0.48 | 1.8 | 16 | 0.34

Continued by falling GI50 [1], values first:

Row | GI50 [1] [µM] | GI50 [3] [µM] | SMILES | GI50 [2] [µM] | GI50 [4] [µM]
6 | 1.3 | 0.9 | CC1C2=C(OC1(C)C)c1c(O)cccc1C(=O)C2=O (configuration not stated) | 2.1 | 2
7 | 1 | 0.21 | C=C(C)C1CC2=C(O1)c1cccc(O)c1C(=O)C2=O (configuration not stated) [LANTALUCRATIN B] | 2.2 | 0.46
8 | 0.8 | 1.5 | CC1(C)C2=C(OC1CI)c1cccc(O)c1C(=O)C2=O (configuration not stated) | 1.9 | 0.46
